According to ChEMBL document CHEMBL1148329, “Synthesis and structure-activity studies on N-[5-(1H-imidazol-4-yl)-5,6,7,8-tetrahydro-1-naphthalenyl]methanesulfonamide, an imidazole-containing alpha(1A)-adrenoceptor agonist” (J Med Chem, 2004):

Legend:
[1] = biological target: T1, Alpha-1A adrenergic receptor (Rattus norvegicus, UniProt P43140); experiment: In vitro binding affinity towards alpha-1A adrenergic receptor of rat submaxillary gland in radioligand binding assay
T1 sequence (P43140 whole entry): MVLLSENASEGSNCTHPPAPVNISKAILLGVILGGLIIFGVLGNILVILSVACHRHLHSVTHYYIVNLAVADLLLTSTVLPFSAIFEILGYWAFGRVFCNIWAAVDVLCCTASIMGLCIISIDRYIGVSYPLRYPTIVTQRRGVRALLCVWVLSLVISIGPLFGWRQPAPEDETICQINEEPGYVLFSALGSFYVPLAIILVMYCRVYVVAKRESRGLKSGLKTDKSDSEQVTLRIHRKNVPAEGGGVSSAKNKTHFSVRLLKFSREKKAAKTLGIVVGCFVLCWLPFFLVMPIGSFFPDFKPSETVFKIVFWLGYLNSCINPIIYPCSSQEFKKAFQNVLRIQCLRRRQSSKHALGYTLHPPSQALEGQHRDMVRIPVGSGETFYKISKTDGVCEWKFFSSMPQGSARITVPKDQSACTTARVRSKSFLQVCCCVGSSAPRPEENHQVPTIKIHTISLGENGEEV
Outline: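 Radioligand binding at α1 subtypes: α1A from rat submaxillary gland, α1B hamster clone, α1D rat clone. Run essentially per an earlier method.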

[2] = Selectivity is ratio of efficacy of Alpha-1D to that of alpha-1A adrenoceptor; format: functional
[3] = biological target: T2, Alpha-2A adrenergic receptor (Rattus norvegicus) (UniProt P22909); conditions: Vas deferens
T2 sequence (whole entry): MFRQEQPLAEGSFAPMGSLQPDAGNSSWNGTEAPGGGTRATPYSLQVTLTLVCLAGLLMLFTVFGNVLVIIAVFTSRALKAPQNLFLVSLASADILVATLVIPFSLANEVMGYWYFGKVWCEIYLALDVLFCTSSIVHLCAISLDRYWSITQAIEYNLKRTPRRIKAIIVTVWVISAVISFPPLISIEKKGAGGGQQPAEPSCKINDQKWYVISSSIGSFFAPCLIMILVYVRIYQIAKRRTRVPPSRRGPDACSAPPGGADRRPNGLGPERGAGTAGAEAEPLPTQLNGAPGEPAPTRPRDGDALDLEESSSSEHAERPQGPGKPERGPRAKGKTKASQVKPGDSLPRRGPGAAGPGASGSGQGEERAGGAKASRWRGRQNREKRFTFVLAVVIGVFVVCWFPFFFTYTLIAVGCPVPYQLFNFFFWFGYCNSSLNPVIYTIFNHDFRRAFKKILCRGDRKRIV

[4] = biological target: T3, Alpha-1B adrenergic receptor (Rattus norvegicus) (UniProt P15823); experiment: Efficacy relative to phenylephrine (PE) to constrict tissue containing the alpha-1B adrenergic receptor in rat spleen; format: functional, tissue-based
T3 sequence (whole entry): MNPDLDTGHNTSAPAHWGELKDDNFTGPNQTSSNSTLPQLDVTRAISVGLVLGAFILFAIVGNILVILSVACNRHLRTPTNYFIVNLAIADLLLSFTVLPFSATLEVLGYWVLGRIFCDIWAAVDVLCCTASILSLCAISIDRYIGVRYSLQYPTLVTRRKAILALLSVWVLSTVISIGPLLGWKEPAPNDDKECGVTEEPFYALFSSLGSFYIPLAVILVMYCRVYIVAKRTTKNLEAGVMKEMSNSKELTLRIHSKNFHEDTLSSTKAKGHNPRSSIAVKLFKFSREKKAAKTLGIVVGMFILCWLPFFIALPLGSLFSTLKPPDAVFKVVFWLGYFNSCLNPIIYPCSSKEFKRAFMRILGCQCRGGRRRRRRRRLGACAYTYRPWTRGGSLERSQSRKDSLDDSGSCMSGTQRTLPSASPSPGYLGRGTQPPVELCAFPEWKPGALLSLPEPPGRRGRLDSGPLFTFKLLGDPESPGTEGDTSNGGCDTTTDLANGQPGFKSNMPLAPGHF

## CC(N)C(O)c1ccccc1 (stereo unspecified) [PHENYLPROPANOLAMINE]
[1]
  Ki: 9.77 µM
[2]
  Selectivity: 0.2
[3]
  pD2: 5.17

## O=S(=O)(CC(F)(F)F)Nc1cccc2c1CCCC2c1c[nH]cn1 (single isomer, unassigned; (+))
[1]
  Log Ki: -6.91

## COc1ccc(OC)c(C(O)CN)c1 (stereo unspecified) [DESGLYMIDODRINE]
[2]
  Selectivity: 1

## CN(c1cccc2c1CCCC2c1c[nH]cn1)S(C)(=O)=O (stereo unspecified)
[4]
  Efficacy: 21
